According to ChEMBL document CHEMBL4330057, “Second generation of diazachrysenes: Protection of Ebola virus infected mice and mechanism of action” (Eur J Med Chem, 2019):
Activity calls are given as the source filed them. The calls are words filed in the database; no cut-off is given here.

What was measured:
Ebolavirus [1] = experiment: Antiviral activity against Ebolavirus; type: functional, organism-based; details: Orthoebolavirus
Ebolavirus [2] = experiment: Antiviral activity against Ebolavirus infected in mouse assessed as protection against viral infection at 30 mg/kg/day relative to control; type: functional
Ebolavirus [3] = experiment: Antiviral activity against Ebolavirus H. sapiens-wt/1995/Kikwit-9510621 infected in human HeLa cells assessed as inhibition of viral infection pretreated for 2 hrs followed by viral infection and measured after 48 hrs by EboV GP immunostaining based high content imaging analysis; type: functional, organism-based; details: Orthoebolavirus, H. sapiens-wt/1995/Kikwit-9510621, HeLa; for EC50: read-out: EC50
[4] = Cytotoxicity against human HeLa cells after 2 hrs by high content imaging analysis; type: cell-based
[5] = Selectivity index, ratio of CC50 for human HeLa cells to EC50 for Ebolavirus H. sapiens-wt/1995/Kikwit-9510621 infected in human HeLa cells; type: toxicity, cell-based; details: read-out: Ratio CC50/EC50
[6] = Stability in plasma (unknown origin) after 1 hr at 37 degC; type: ADME, cell-free; details: read-out: Stability
In short: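 Compound was incubated in plasma for 1 h at 37 °C, and the percent remaining was reported.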

[7] = Solubility of the compound in pH 7.4 buffer by laser nephelometric method; type: physicochemical
In short: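 Solubility at pH 7.4 was measured by laser nephelometry (light scattering), in triplicate.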

Cytochrome P450 3A4 [8] = molecular target: T1, Cytochrome P450 3A4 (Homo sapiens, UniProt P08684); experiment: Inhibition of CYP3A4 (unknown origin) using 7-benzyloxyquinoline as substrate; type: ADME
In short: (§1)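 CYP IC50 was taken from the net fluorescent signal after incubation at 37 °C for a set time with active cytochrome P450 enzyme and a fluorescent probe substrate.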

Cytochrome P450 3A4 [9] = molecular target: T1, Cytochrome P450 3A4; experiment: Inhibition of CYP3A4 (unknown origin) using dibenzylfluorescein as substrate; type: ADME; in short: as §1
Cytochrome P450 3A4 [10] = molecular target: T1, Cytochrome P450 3A4; experiment: Inhibition of CYP3A4 (unknown origin) using 7-benzyloxy-4-trifluoromethylcoumarin as substrate; type: ADME; in short: as §1
Cytochrome P450 2D6 = Cytochrome P450 2D6 (Homo sapiens, UniProt P10635); experiment: Inhibition of CYP2D6 (unknown origin) using 3-(2-(N, N-Diethyl-N-methylamino)ethyl)-7-Methoxy-4-Methylcoumarin as substrate; type: ADME; details: read-out: INH; in short: as §1
Cytochrome P450 2C19 = Cytochrome P450 2C19 (Homo sapiens, UniProt P33261); experiment: Inhibition of CYP2C19 (unknown origin) using CEC as substrate; type: ADME; in short: as §1
[11] = Clearance in mouse liver microsomes after 1 hr; type: ADME, Microsome; details: read-out: CLH
In short: (§2)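 Substrate depletion with mouse or human liver microsomes, 1 h at 37 °C. Clearance (μL/min/mg) and half-life derived.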

[12] = Clearance in human liver microsomes after 1 hr; type: ADME, Microsome; details: read-out: CLH; in short: as §2
[13] = Half life in mouse liver microsomes; type: ADME, Microsome; in short: as §2
[14] = Half life in human liver microsomes; type: ADME, Microsome; in short: as §2
[15] = Solubility of the compound in deionized water; type: physicochemical
Ebolavirus [16] = experiment: Antiviral activity against Ebolavirus infected in mouse assessed as protection against viral infection at 60 mg/kg/day relative to control; type: functional
Ebolavirus [17] = experiment: Antiviral activity against Ebolavirus infected in mouse assessed as protection against viral infection at 24 mg/kg/day relative to control; type: functional
Zaire ebolavirus [18] = experiment: Antiviral activity against Ebolavirus Mayinga infected in Balb/c mouse assessed as protection against viral infection by measuring host survival at 10 mg/kg, ip administered 2 hrs prior to viral infection daily for 6 days and measured for 14 days relative to control; type: functional, 1976
Zaire ebolavirus [19] = experiment: Antiviral activity against VSV pseudotyped Ebolavirus Mayinga expressing GFP infected in human HeLa cells assessed as inhibition of viral infection at 2 uM pre-incubated for 2 hrs followed by viral infection and measured after 8 hrs by cell mask deep red staining based assay; type: functional, organism-based; details: 1976
In short: (§3)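 HeLa cells pretreated 2 h with compound, then infected with rVSV-EBOV-GP-GFP (8 h) or VSV-GFP (6 h), and stained with Cell Mask Deep Red. Relative inhibition = 1 minus (% GFP-expressing cells normalised to mock). Mean ± SD of three replicates, representative of three independent experiments.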

[20] = test system: Vesicular stomatitis virus; experiment: Antiviral activity against VSV expressing GFP infected in human HeLa cells assessed as inhibition of viral infection at 2 uM pre-incubated for 2 hrs followed by viral infection and measured after 6 hrs by cell mask deep red staining based assay; type: functional, organism-based; in short: as §3
Zaire ebolavirus [21] = experiment: Antiviral activity against VSV pseudotyped Ebolavirus Mayinga expressing GFP infected in human HeLa cells assessed as inhibition of viral infection up to 50 uM pre-incubated for 2 hrs followed by viral infection and measured after 8 hrs by high content imaging analysis; type: functional, organism-based; details: 1976; in short: as §3
[22] = test system: Vesicular stomatitis virus; experiment: Antiviral activity against VSV expressing GFP infected in human HeLa cells assessed as inhibition of viral infection at 50 uM pre-incubated for 2 hrs followed by viral infection and measured after 6 hrs by cell mask deep red staining based assay; type: functional, organism-based; in short: as §3
[23] = test system: Vesicular stomatitis virus; experiment: Antiviral activity against VSV expressing GFP infected in human HeLa cells assessed as inhibition of viral infection at 0.1 uM pre-incubated for 2 hrs followed by viral infection and measured after 6 hrs by cell mask deep red staining based assay; type: functional, organism-based; in short: as §3
HeLa [24] = experiment: Induction of lysosomotropism in human HeLa cells infected with Ebolavirus assessed as increase in fluorescence intensity of acid compartments at 0.01 uM for 1 hr by Lysosensor DND189 staining based assay; type: functional, cell-based
In short: (§4)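 HeLa cells were pretreated 1 h with compound (Bafilomycin A1 at 0.01 μM as acidification control), then stained with LysoSensor DND 189 for 10 min and washed. Live imaging at Ex/Em 443/505 nm. Fluorescence intensity per area was quantified by image analysis. Eight wells per point, about 3000 cells/well, mean ± SD, three independent experiments.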

HeLa [25] = experiment: Induction of lysosomotropism in human HeLa cells infected with Ebolavirus assessed as expansion of acid compartments at 0.01 uM for 2 hrs by acridine orange staining based assay; type: functional, cell-based
In short: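 HeLa cells pretreated 2 h, then acridine orange for 30 min, washed and imaged. Total intensity and average area of acridine orange fluorescence quantified by high-content imaging. Mean ± SD of 8 wells, about 3000 cells each, three independent experiments.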

[26] = molecular target: Cathepsin B (Homo sapiens) (UniProt P07858); experiment: Inhibition of cathepsin B activity in human HeLa cells at 0.01 uM after 12 hrs by magic red substrate based fluorescence assay; type: cell-based
In short: (§5)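 HeLa cells were exposed to compound for 12 h, then given the Magic Red cathepsin B peptide reporter, washed, and imaged at Ex/Em 590/630. Total intensity and average area of red fluorescence were scored by high-content analysis. Eight wells per point, about 3000 cells/well, mean ± SD, three independent experiments.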

Zaire ebolavirus [27] = experiment: Antiviral activity against VSV pseudotyped Ebolavirus Mayinga expressing GFP infected in human HeLa cells assessed as inhibition of viral infection at 10 uM pre-incubated for 2 hrs followed by viral infection and measured after 8 hrs by cell mask deep red staining based assay; type: functional, organism-based; details: 1976; in short: as §3
HeLa [28] = experiment: Induction of lysosomotropism in human HeLa cells infected with Ebolavirus assessed as increase in fluorescence intensity of acid compartments at 10 uM for 1 hr by Lysosensor DND189 staining based assay; type: functional, cell-based; in short: as §4
HeLa [29] = experiment: Induction of lysosomotropism in human HeLa cells infected with Ebolavirus assessed as increase in lysosome concentration in juxtanuclear region at 10 uM for 2 hrs by acridine orange staining based assay; type: functional, cell-based
In short: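 HeLa cells were pretreated with compound for 2 h, then given acridine orange for 30 min and washed. Red AO fluorescence in acidic compartments was imaged, and total intensity and average area were scored by high-content imaging. Eight wells per point, about 3000 cells/well, mean ± SD, representative of three independent experiments.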

[30] = molecular target: Cathepsin B (Homo sapiens) (UniProt P07858); experiment: Inhibition of cathepsin B activity in human HeLa cells at 10 uM after 12 hrs by magic red substrate based fluorescence assay; type: cell-based; in short: as §5
Ebolavirus [31] = experiment: Antiviral activity against Ebolavirus infected in mouse assessed as protection against viral infection at 20 mg/kg/day relative to control; type: functional
Ebolavirus [32] = experiment: Antiviral activity against Ebolavirus infected in mouse assessed as protection against viral infection at 300 mg/kg/day relative to control; type: functional
Ebolavirus [33] = experiment: Antiviral activity against Ebolavirus infected in monkey assessed as protection against viral infection at 3.3 mg/kg/day relative to control; type: functional

T1 sequence (P08684 whole entry): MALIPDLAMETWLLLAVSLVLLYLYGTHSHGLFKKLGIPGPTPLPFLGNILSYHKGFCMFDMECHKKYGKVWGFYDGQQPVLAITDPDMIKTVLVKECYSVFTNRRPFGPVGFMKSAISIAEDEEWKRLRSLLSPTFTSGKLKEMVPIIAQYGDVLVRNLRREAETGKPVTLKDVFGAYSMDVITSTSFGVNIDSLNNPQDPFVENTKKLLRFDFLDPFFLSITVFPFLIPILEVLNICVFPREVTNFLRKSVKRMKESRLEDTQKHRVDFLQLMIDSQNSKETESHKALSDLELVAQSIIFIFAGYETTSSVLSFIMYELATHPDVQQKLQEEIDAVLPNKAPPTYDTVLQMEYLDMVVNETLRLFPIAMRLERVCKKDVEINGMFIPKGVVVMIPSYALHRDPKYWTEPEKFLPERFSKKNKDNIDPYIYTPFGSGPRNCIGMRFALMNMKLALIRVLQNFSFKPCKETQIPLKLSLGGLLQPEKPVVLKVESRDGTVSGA
Sequence of Cytochrome P450 2C19 (P33261 whole entry): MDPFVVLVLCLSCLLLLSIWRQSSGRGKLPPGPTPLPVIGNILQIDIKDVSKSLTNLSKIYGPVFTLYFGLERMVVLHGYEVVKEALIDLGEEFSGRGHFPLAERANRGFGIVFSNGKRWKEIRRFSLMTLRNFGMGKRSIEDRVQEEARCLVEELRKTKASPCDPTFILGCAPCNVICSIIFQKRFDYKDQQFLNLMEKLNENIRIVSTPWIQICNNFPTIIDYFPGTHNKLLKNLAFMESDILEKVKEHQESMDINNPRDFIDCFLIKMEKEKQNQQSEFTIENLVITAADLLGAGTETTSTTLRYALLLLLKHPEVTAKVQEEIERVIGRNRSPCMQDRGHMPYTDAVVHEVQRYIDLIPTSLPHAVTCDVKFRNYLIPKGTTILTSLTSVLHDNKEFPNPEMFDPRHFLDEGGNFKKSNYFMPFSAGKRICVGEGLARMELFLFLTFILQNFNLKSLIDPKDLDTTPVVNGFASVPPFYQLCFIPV
Sequence of Cytochrome P450 2D6 (P10635 whole entry): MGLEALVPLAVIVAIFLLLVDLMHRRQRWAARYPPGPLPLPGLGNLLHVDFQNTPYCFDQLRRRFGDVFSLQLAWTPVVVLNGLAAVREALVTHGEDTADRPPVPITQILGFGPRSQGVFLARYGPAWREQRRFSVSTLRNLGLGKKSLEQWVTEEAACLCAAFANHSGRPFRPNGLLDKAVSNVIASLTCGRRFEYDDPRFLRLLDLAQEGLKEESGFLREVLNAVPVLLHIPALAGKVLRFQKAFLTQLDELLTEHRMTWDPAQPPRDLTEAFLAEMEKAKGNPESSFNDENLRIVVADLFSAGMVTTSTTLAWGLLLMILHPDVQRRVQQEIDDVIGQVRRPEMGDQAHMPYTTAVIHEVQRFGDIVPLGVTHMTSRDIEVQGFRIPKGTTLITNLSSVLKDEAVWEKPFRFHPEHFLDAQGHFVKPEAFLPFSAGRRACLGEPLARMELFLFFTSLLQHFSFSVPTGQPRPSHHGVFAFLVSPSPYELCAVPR

NC(=O)c1nc(F)cnc1O
EC50 (Ebolavirus [1]): 67 µM
Activity (Ebolavirus [2]): 100%

CCN(CC)CCCNc1ccnc2c(NCCCN(CC)CC)ccnc12
EC90 (Ebolavirus [3]): 37.4 µM
EC50 (Ebolavirus [3]): 4.82 µM
CC50 at 2 h [4]: > 10 µM
selectivity ratio [5]: > 2
remaining at 1 h [6]: > 85%
solubility kinetic [7]: > 0.05 mg/mL
INH (Cytochrome P450 3A4 [8]): > 10 µM
INH (Cytochrome P450 3A4 [9]): > 10 µM
INH (Cytochrome P450 3A4 [10]): > 10 µM
IC50 (Cytochrome P450 2D6): > 10 µM
INH (Cytochrome P450 2C19): > 10 µM
microsomal CLint [11]: < 23 µL/min/mg
microsomal CLint [12]: < 23 µL/min/mg
half-life [13]: > 1 h
half-life [14]: > 1 h
solubility [15]: ≥ 25 mg/mL

CN(C)CCOc1ccc(/C(=C(/CCCl)c2ccccc2)c2ccccc2)cc1 [TOREMIFENE]
EC50 (Ebolavirus [1]): 0.97 to 1.73 µM
Activity (Ebolavirus [16]): 50%

CC(C)COCC(CN(Cc1ccccc1)c1ccccc1)N1CCCC1 (stereo not given) [BEPRIDIL]
Activity (Ebolavirus [17]): 100%

CCN(CC)CCCC(C)Nc1ccnc2c(NC(C)CCCN(CC)CC)ccnc12 (stereo not given)
EC90 (Ebolavirus [3]): 4.73 µM
EC50 (Ebolavirus [3]): 0.78 µM
CC50 at 2 h [4]: > 10 µM
selectivity ratio [5]: > 13
remaining at 1 h [6]: > 85%
solubility kinetic [7]: > 0.05 mg/mL
INH (Cytochrome P450 3A4 [8]): > 10 µM
INH (Cytochrome P450 3A4 [9]): > 10 µM
INH (Cytochrome P450 3A4 [10]): > 10 µM
IC50 (Cytochrome P450 2D6): 8 µM
INH (Cytochrome P450 2C19): 3.6 µM
microsomal CLint [11]: 32.9 µL/min/mg
microsomal CLint [12]: < 23 µL/min/mg
half-life [13]: 0.7 h
half-life [14]: > 1 h
solubility [15]: ≥ 25 mg/mL
Activity (Zaire ebolavirus [18]): 40%
Activity (Zaire ebolavirus [19]): Active
Activity [20]: inactive
Activity (Zaire ebolavirus [21]): Active
Activity [22]: Active
Activity [23]: inactive

CO/C1=C\C(C)=C\[C@@H](C)[C@@H](O)[C@@H](C)C/C(C)=C/C=C/[C@H](OC)[C@@H]([C@@H](C)[C@@H](O)[C@H](C)[C@@]2(O)C[C@@H](O)[C@H](C)[C@@H](C(C)C)O2)OC1=O
Activity (HeLa [24]): Active
Activity (HeLa [25]): inactive
inhibition [26]: Active

CCN(CC)Cc1cc(Nc2ccnc3cc(Cl)ccc23)ccc1O
Activity (Zaire ebolavirus [27]): Active
Activity (HeLa [28]): inactive
Activity (HeLa [29]): Active
inhibition [30]: inactive

CN[C@H]1CC[C@@H](c2ccc(Cl)c(Cl)c2)c2ccccc21 [SERTRALINE]
Activity (Ebolavirus [31]): 70%

Nc1ncnc2c(C[C@@H]3N[C@H](CO)[C@@H](O)[C@H]3O)c[nH]c12
EC50 (Ebolavirus [1]): 3.4 to 11.8 µM
Activity (Ebolavirus [32]): 100%

CCC(CC)COC(=O)[C@H](C)N[P@](=O)(OC[C@H]1O[C@@](C#N)(c2ccc3c(N)ncnn23)[C@H](O)[C@@H]1O)Oc1ccccc1
EC50 (Ebolavirus [1]): 0.06 to 0.14 µM
Activity (Ebolavirus [33]): 100%
